Experimental data from ChEMBL document CHEMBL2202989, “New adamantane phenylalkylamines with σ-receptor binding affinity and anticancer activity, associated with putative antagonism of neuropathic pain” (J Med Chem, 2012).

Tests used:
BXPC-3 [1] = assay: Cell cycle arrest in human BxPC3 cells assessed as accumulation at G2 phase at 15 uM after 24 hrs using propidium iodide staining by FACS analysis (reference value: 12 %); type: functional
Summary of the method: (§1)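 Cells were plated 24 h before treatment and exposed for 24 h at final 0.5, 5, 15 and 50 μM in 0.5% DMSO, against vehicle-treated controls. Cells were then trypsinised and fixed in cold ethanol for 3 h at 4 °C. They were stained in a mix of RNase (200 μg/mL) and PI (1 mg/mL) for 45 min at room temperature in the dark. Flow cytometry used 488 nm excitation and 10 000 gated cells. Phase percentages were assigned from DNA content.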

PC-3 [2] = assay: Induction of apoptosis in human PC3 cells assessed as early apoptosis at 0.5 uM using annexin V/7-AAD by FACS analysis (reference value: 5 %); type: functional
IGROV-1 [3] = assay: Cell cycle arrest in human IGROV1 cells assessed as accumulation at >G2/M phase at 15 uM after 24 hrs using propidium iodide staining by FACS analysis (reference value: 21 %); type: functional; summary of the method: as §1
BXPC-3 [4] = assay: Antitumor activity against human BxPC3 cells xenografted in SCID mouse assessed as tumor growth inhibition at 50 mg/kg, ip administered 3 consecutives days per week for one cycle relative to control; type: functional; details: BXPC-3, ip, route intraperitoneal, read-out: TGI
BXPC-3 [5] = assay: Induction of apoptosis in human BxPC3 cells assessed as late apoptosis at 5 uM using annexin V/7-AAD by FACS analysis (reference value: 9 %); type: functional
IGROV-1 [6] = assay: Growth inhibition of human IGROV1 cells after 48 hrs by SRB assay; type: functional; details: IGROV-1, 48 h
Summary of the method: (§2)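 Cells grown in RPMI 1640 with 5% heat-inactivated FCS, 2 mM L-glutamine and antibiotics, 37 °C, 5% CO2. Seeded at 3500–30000 cells/well and left 24 h before dosing. DMSO solutions added at 10-fold dilutions from 100 to 0.01 μM for 48 h. Cells TCA-fixed and SRB-stained, absorbance read at 540 nm; GI50 derived against the time-zero plate.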

PC-3 [7] = assay: Induction of apoptosis in human PC3 cells assessed as early apoptosis at 15 uM using annexin V/7-AAD by FACS analysis (reference value: 5 %); type: functional
BXPC-3 [8] = assay: Induction of apoptosis in human BxPC3 cells assessed as cleaved caspase3 containing cells at 15 uM by antibody-based FACS analysis (reference value: 8.2 %); type: functional
OVCAR-5 [9] = assay: Antitumor activity against human OVCAR5 cells xenografted in SCID mouse assessed as axillary metastasis at 55 mg/kg, ip administered 5 consecutive days in a week for two cycles measured after 2 cycles relative to control; type: functional; details: OVCAR-5, ip, route intraperitoneal, read-out: TGI
Summary of the method: (§3)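 SCID mice carried OVCAR5 xenografts (10^6 cells per inoculum), 16 mice (32 tumors) per group, with ip dosing in 5% Tween 80 from a tumor volume of about 100 mm3. Caliper volume was measured twice weekly and %ΔT/ΔC derived. At termination, primary tumors were weighed and secondary metastases were scored at axillary and bone sites (n = 7−8). Two-tailed t test.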

PC-3 [10] = assay: Cell cycle arrest in human PC3 cells assessed as accumulation at G1 phase at 5 uM after 24 hrs using propidium iodide staining by FACS analysis (reference value: 36 %); type: functional
HCT-116 = assay: Growth inhibition of human HCT116 cells after 48 hrs by SRB assay; type: functional; details: HCT-116, 48 h; summary of the method: as §2
PC-3 [11] = assay: Induction of apoptosis in human PC3 cells assessed as cleaved caspase3 containing cells at 5 uM by antibody-based FACS analysis (reference value: 3.2 %); type: functional
PC-3 [12] = assay: Cell cycle arrest in human PC3 cells assessed as accumulation at G1 phase at 50 uM after 24 hrs using propidium iodide staining by FACS analysis (reference value: 36 %); type: functional
OVCAR-5 [13] = assay: Antitumor activity against human OVCAR5 cells xenografted in SCID mouse assessed as primary tumor growth inhibition at 55 mg/kg, ip administered 5 consecutive days in a week for two cycles measured after 2 cycles relative to control; type: functional; details: OVCAR-5, ip, route intraperitoneal, read-out: TGI; summary of the method: as §3
IGROV-1 [14] = assay: Cell cycle arrest in human IGROV1 cells assessed as accumulation at G1 phase at 50 uM after 24 hrs using propidium iodide staining by FACS analysis (reference value: 27 %); type: functional; summary of the method: as §1
IGROV-1 [15] = assay: Cell cycle arrest in human IGROV1 cells assessed as accumulation at G1 phase at 5 uM after 24 hrs using propidium iodide staining by FACS analysis (reference value: 27 %); type: functional; summary of the method: as §1
IGROV-1 [16] = assay: Induction of apoptosis in human IGROV1 cells assessed as cleaved caspase3 containing cells at 5 uM by antibody-based FACS analysis (reference value: 3.9 %); type: functional
BXPC-3 [17] = assay: Cell cycle arrest in human BxPC3 cells assessed as accumulation at sub G1 phase at 5 uM after 24 hrs using propidium iodide staining by FACS analysis (reference value: 9 %); type: functional; summary of the method: as §1
BXPC-3 [18] = assay: Induction of apoptosis in human BxPC3 cells assessed as late apoptosis at 15 uM using annexin V/7-AAD by FACS analysis (reference value: 9 %); type: functional
BXPC-3 [19] = assay: Induction of apoptosis in human BxPC3 cells assessed as early apoptosis at 50 uM using annexin V/7-AAD by FACS analysis (reference value: 9 %); type: functional
[20] = Growth inhibition of human MSC cells after 48 hrs by SRB assay; type: cell-based; summary of the method: as §2
BXPC-3 [21] = assay: Induction of apoptosis in human BxPC3 cells assessed as healthy cells at 15 uM using annexin V/7-AAD by FACS analysis (reference value: 79 %); type: functional
BXPC-3 [22] = assay: Induction of apoptosis in human BxPC3 cells assessed as total apoptotic death at 0.5 uM using annexin V/7-AAD by FACS analysis (reference value: 18 %); type: functional
Summary of the method: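 Cells plated 24 h before treatment, then exposed 24 h to 0.5, 5, 15 or 50 μM compound (final DMSO 0.5%); vehicle controls included. Cells scraped and stained with annexin V-FITC and 7-AAD for 15 min on ice in the dark. Flow cytometry with 488 nm excitation, 10,000 gated cells. Early apoptosis was annexin V+/7-AAD−, late was annexin V+/7-AAD+.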

BXPC-3 [23] = assay: Induction of apoptosis in human BxPC3 cells assessed as early apoptosis at 15 uM using annexin V/7-AAD by FACS analysis (reference value: 9 %); type: functional
IGROV-1 [24] = assay: Induction of apoptosis in human IGROV1 cells assessed as late apoptosis at 0.5 uM using annexin V/7-AAD by FACS analysis (reference value: 5 %); type: functional
PC-3 [25] = assay: Induction of apoptosis in human PC3 cells assessed as late apoptosis at 5 uM using annexin V/7-AAD by FACS analysis (reference value: 3 %); type: functional
BXPC-3 [26] = assay: Cell cycle arrest in human BxPC3 cells assessed as accumulation at G1 phase at 5 uM after 24 hrs using propidium iodide staining by FACS analysis (reference value: 41 %); type: functional; summary of the method: as §1
IGROV-1 [27] = assay: Cell cycle arrest in human IGROV1 cells assessed as accumulation at G2 phase at 50 uM after 24 hrs using propidium iodide staining by FACS analysis (reference value: 19 %); type: functional
[28] = read-out: LC50 (the source's name)

`CN1CCN(CCCc2ccc(C(c3ccccc3)C34CC5CC(CC(C5)C3)C4)cc2)CC1` (configuration not stated) showed an Activity (BXPC-3 [1]) of 12%, an Activity (PC-3 [2]) of 3% and an Activity (IGROV-1 [3]) of 17%. For the same compound, the inhibition in vivo at 50 mg/kg (BXPC-3 [4]) was 41.6%, the Activity (BXPC-3 [5]) was 10% and the GI50 (IGROV-1 [6]) was 4.54 µM. The TGI (IGROV-1 [6]) was 11.9 µM, the CC50 (IGROV-1 [6]; [28]) was 0.0748 µM and the Activity (PC-3 [7]) was 9%. It also gave an Activity (BXPC-3 [8]) of 17.5%, an inhibition in vivo at 55 mg/kg (OVCAR-5 [9]) of 25% and an Activity (PC-3 [10]) of 36%. It also gave a GI50 (HCT-116) of 3.38 µM, a TGI (HCT-116) of 6.05 µM and a CC50 (HCT-116; [28]) of 0.00873 µM. For the same compound, the Activity (PC-3 [11]) was 2%, the Activity (PC-3 [12]) was 29% and the inhibition in vivo at 55 mg/kg (OVCAR-5 [13]) was 46.9%. The Activity (IGROV-1 [14]) was 30%, the Activity (IGROV-1 [15]) was 29% and the Activity (IGROV-1 [16]) was 12.6%. It also gave an Activity (BXPC-3 [17]) of 8%, an Activity (BXPC-3 [18]) of 26% and an Activity (BXPC-3 [19]) of 2%. It also gave a TGI [20] of 30.9 µM, an Activity (BXPC-3 [21]) of 35% and an Activity (BXPC-3 [22]) of 17%. For the same compound, the Activity (BXPC-3 [23]) was 19%, the Activity (IGROV-1 [24]) was 3% and the Activity (PC-3 [25]) was 2%. The Activity (BXPC-3 [26]) was 53% and the Activity (IGROV-1 [27]) was 10%.
